{"source": "ChEMBL document CHEMBL5724801", "about": "“EUbOPEN Chemogenomics Library - Multiplex” (2024)", "key": {"[1]": {"test_system": "U2OS", "test": "Multiplex assay against U2OS", "format": "toxicity, cell-based", "settings": "human", "how_it_was_run": "(§1)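 Per cents of healthy-nucleus cells form the tubulin, mitochondrial-mass and membrane-permeability phenotype values. Live cells were stained at seeding with Hoechst33342, BioTracker Green Microtubule Cytoskeleton Dye, MitoTracker Red and Annexin V Alexa Fluor 680. After compound addition they were imaged on a CQ1 microscope at 37°C and 5% CO2, and CellPathfinder machine-learning gating split them into Hoechst high-intensity objects or normal cells, normal cells into healthy, pyknosed or fragmented nuclei, and pyknosed cells into mitotic or apoptotic.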"}, "[2]": {"test_system": "HEK-293T", "test": "Multiplex assay against HEK293T", "format": "toxicity, cell-based", "settings": "human", "how_it_was_run": "as §1"}, "[3]": {"settings": "12 h, 1 µM, compound concentration 1 uM"}, "[4]": {"settings": "12 h, 10 µM, compound concentration 10 uM"}, "[5]": {"settings": "24 h, 1 µM, compound concentration 1 uM"}, "[6]": {"settings": "24 h, 10 µM, compound concentration 10 uM"}, "[7]": {"settings": "48 h, 1 µM, compound concentration 1 uM"}, "[8]": {"settings": "48 h, 10 µM, compound concentration 10 uM"}}, "note": "Several values for one entry are separate records, joined by “and”; a condition that tells them apart may be missing. Identical values can stand only once."}
{"smiles": "CN1C[C@H](C(=O)N[C@]2(C)O[C@@]3(O)[C@@H]4CCCN4C(=O)[C@H](Cc4ccccc4)N3C2=O)C[C@@H]2c3cccc4[nH]cc(c34)C[C@H]21.CS(=O)(=O)O", "note": "[DIHYDROERGOTAMINE MESYLATE]", "values": [{"measurement": "Population Apoptotic (%)", "setting": "[1]; [3]", "value": "82% and 84%"}, {"measurement": "Population Fragmented Nuclei (%)", "setting": "[1]; [3]", "value": "24% and 23%"}, {"measurement": "Population Healthy Nuclei (%)", "setting": "[1]; [3]", "value": "65% and 63%"}, {"measurement": "Population Hoechst High Intensity Objects (%)", "setting": "[1]; [3]", "value": 1, "unit": "%"}, {"measurement": "Population Membrane Permeable-Phenotype (%)", "setting": "[1]; [3]", "value": "6% and 14%"}, {"measurement": "Population Mitochondria Different-Phenotype (%)", "setting": "[1]; [3]", "value": "2% and 1%"}, {"measurement": "Population Mitotic Cells (%)", "setting": "[1]; [3]", "value": "17% and 15%"}, {"measurement": "Population Normal (%)", "setting": "[1]; [3]", "value": 98, "unit": "%"}, {"measurement": "Population Pyknosed Nuclei (%)", "setting": "[1]; [3]", "value": "10% and 13%"}, {"measurement": "Population Tubulin-Different-Phenotype (%)", "setting": "[1]; [3]", "value": "2% and 7%"}, {"measurement": "Total Cell Count", "setting": "[1]; [3]", "value": "233 and 101"}, {"measurement": "Population Apoptotic (%)", "setting": "[1]; [4]", "value": "71% and 100%"}, {"measurement": "Population Fragmented Nuclei (%)", "setting": "[1]; [4]", "value": 19, "unit": "%"}, {"measurement": "Population Healthy Nuclei (%)", "setting": "[1]; [4]", "value": "73% and 77%"}, {"measurement": "Population Hoechst High Intensity Objects (%)", "setting": "[1]; [4]", "value": "2% and 1%"}, {"measurement": "Population Membrane Permeable-Phenotype (%)", "setting": "[1]; [4]", "value": 5, "unit": "%"}, {"measurement": "Population Mitochondria Different-Phenotype (%)", "setting": "[1]; [4]", "value": "1% and 0%"}, {"measurement": "Population Normal (%)", "setting": "[1]; [4]", "value": "97% and 98%"}, {"measurement": "Population Pyknosed Nuclei (%)", "setting": "[1]; [4]", "value": "7% and 2%"}, {"measurement": "Population Tubulin-Different-Phenotype (%)", "setting": "[1]; [4]", "value": "3% and 0%"}, {"measurement": "Total Cell Count", "setting": "[1]; [4]", "value": "298 and 144"}, {"measurement": "Population Apoptotic (%)", "setting": "[1]; [5]", "value": "89% and 100%"}, {"measurement": "Population Fragmented Nuclei (%)", "setting": "[1]; [5]", "value": "23% and 21%"}, {"measurement": "Population Healthy Nuclei (%)", "setting": "[1]; [5]", "value": "67% and 65%"}, {"measurement": "Population Hoechst High Intensity Objects (%)", "setting": "[1]; [5]", "value": "0% and 1%"}, {"measurement": "Population Membrane Permeable-Phenotype (%)", "setting": "[1]; [5]", "value": "2% and 8%"}, {"measurement": "Population Mitochondria Different-Phenotype (%)", "setting": "[1]; [5]", "value": "0% and 2%"}, {"measurement": "Population Mitotic Cells (%)", "setting": "[1]; [5]", "value": "10% and 0%"}, {"measurement": "Population Normal (%)", "setting": "[1]; [5]", "value": "99% and 98%"}, {"measurement": "Population Pyknosed Nuclei (%)", "setting": "[1]; [5]", "value": "9% and 13%"}, {"measurement": "Population Tubulin-Different-Phenotype (%)", "setting": "[1]; [5]", "value": "2% and 4%"}, {"measurement": "Total Cell Count", "setting": "[1]; [5]", "value": "307 and 132"}, {"measurement": "Population Apoptotic (%)", "setting": "[1]; [6]", "value": "88% and 92%"}, {"measurement": "Population Fragmented Nuclei (%)", "setting": "[1]; [6]", "value": "18% and 16%"}, {"measurement": "Population Healthy Nuclei (%)", "setting": "[1]; [6]", "value": "73% and 75%"}, {"measurement": "Population Hoechst High Intensity Objects (%)", "setting": "[1]; [6]", "value": 1, "unit": "%"}, {"measurement": "Population Membrane Permeable-Phenotype (%)", "setting": "[1]; [6]", "value": 4, "unit": "%"}, {"measurement": "Population Mitochondria Different-Phenotype (%)", "setting": "[1]; [6]", "value": 2, "unit": "%"}, {"measurement": "Population Mitotic Cells (%)", "setting": "[1]; [6]", "value": "11% and 7%"}, {"measurement": "Population Normal (%)", "setting": "[1]; [6]", "value": 98, "unit": "%"}, {"measurement": "Population Pyknosed Nuclei (%)", "setting": "[1]; [6]", "value": 8, "unit": "%"}, {"measurement": "Population Tubulin-Different-Phenotype (%)", "setting": "[1]; [6]", "value": "2% and 1%"}, {"measurement": "Total Cell Count", "setting": "[1]; [6]", "value": "337 and 163"}, {"measurement": "Population Apoptotic (%)", "setting": "[1]; [7]", "value": "80% and 90%"}, {"measurement": "Population Fragmented Nuclei (%)", "setting": "[1]; [7]", "value": "14% and 11%"}, {"measurement": "Population Healthy Nuclei (%)", "setting": "[1]; [7]", "value": "78% and 76%"}, {"measurement": "Population Hoechst High Intensity Objects (%)", "setting": "[1]; [7]", "value": "2% and 1%"}, {"measurement": "Population Membrane Permeable-Phenotype (%)", "setting": "[1]; [7]", "value": "2% and 6%"}, {"measurement": "Population Mitochondria Different-Phenotype (%)", "setting": "[1]; [7]", "value": 2, "unit": "%"}, {"measurement": "Population Mitotic Cells (%)", "setting": "[1]; [7]", "value": "19% and 10%"}, {"measurement": "Population Normal (%)", "setting": "[1]; [7]", "value": "97% and 98%"}, {"measurement": "Population Pyknosed Nuclei (%)", "setting": "[1]; [7]", "value": "7% and 11%"}, {"measurement": "Population Tubulin-Different-Phenotype (%)", "setting": "[1]; [7]", "value": "1% and 4%"}, {"measurement": "Total Cell Count", "setting": "[1]; [7]", "value": "427 and 173"}, {"measurement": "Population Apoptotic (%)", "setting": "[1]; [8]", "value": "95% and 100%"}, {"measurement": "Population Fragmented Nuclei (%)", "setting": "[1]; [8]", "value": "14% and 19%"}, {"measurement": "Population Healthy Nuclei (%)", "setting": "[1]; [8]", "value": "75% and 72%"}, {"measurement": "Population Hoechst High Intensity Objects (%)", "setting": "[1]; [8]", "value": 3, "unit": "%"}, {"measurement": "Population Membrane Permeable-Phenotype (%)", "setting": "[1]; [8]", "value": "7% and 3%"}, {"measurement": "Population Mitochondria Different-Phenotype (%)", "setting": "[1]; [8]", "value": "3% and 1%"}, {"measurement": "Population Mitotic Cells (%)", "setting": "[1]; [8]", "value": "4% and 0%"}, {"measurement": "Population Normal (%)", "setting": "[1]; [8]", "value": 96, "unit": "%"}, {"measurement": "Population Pyknosed Nuclei (%)", "setting": "[1]; [8]", "value": "9% and 8%"}, {"measurement": "Population Tubulin-Different-Phenotype (%)", "setting": "[1]; [8]", "value": "3% and 2%"}, {"measurement": "Total Cell Count", "setting": "[1]; [8]", "value": "452 and 217"}, {"measurement": "Population Apoptotic (%)", "setting": "[2]; [3]", "value": "38% and 46%"}, {"measurement": "Population Fragmented Nuclei (%)", "setting": "[2]; [3]", "value": "6% and 3%"}, {"measurement": "Population Healthy Nuclei (%)", "setting": "[2]; [3]", "value": "84% and 81%"}, {"measurement": "Population Hoechst High Intensity Objects (%)", "setting": "[2]; [3]", "value": 5, "unit": "%"}, {"measurement": "Population Membrane Permeable-Phenotype (%)", "setting": "[2]; [3]", "value": 0, "unit": "%"}, {"measurement": "Population Mitochondria Different-Phenotype (%)", "setting": "[2]; [3]", "value": "41% and 65%"}, {"measurement": "Population Mitotic Cells (%)", "setting": "[2]; [3]", "value": "61% and 53%"}, {"measurement": "Population Normal (%)", "setting": "[2]; [3]", "value": 94, "unit": "%"}, {"measurement": "Population Pyknosed Nuclei (%)", "setting": "[2]; [3]", "value": "8% and 14%"}, {"measurement": "Population Tubulin-Different-Phenotype (%)", "setting": "[2]; [3]", "value": "26% and 17%"}, {"measurement": "Total Cell Count", "setting": "[2]; [3]", "value": "418 and 285"}, {"measurement": "Population Apoptotic (%)", "setting": "[2]; [4]", "value": "31% and 53%"}, {"measurement": "Population Fragmented Nuclei (%)", "setting": "[2]; [4]", "value": "7% and 5%"}, {"measurement": "Population Healthy Nuclei (%)", "setting": "[2]; [4]", "value": "76% and 80%"}, {"measurement": "Population Hoechst High Intensity Objects (%)", "setting": "[2]; [4]", "value": "9% and 11%"}, {"measurement": "Population Membrane Permeable-Phenotype (%)", "setting": "[2]; [4]", "value": 0, "unit": "%"}, {"measurement": "Population Mitochondria Different-Phenotype (%)", "setting": "[2]; [4]", "value": "48% and 61%"}, {"measurement": "Population Mitotic Cells (%)", "setting": "[2]; [4]", "value": "68% and 46%"}, {"measurement": "Population Normal (%)", "setting": "[2]; [4]", "value": "90% and 88%"}, {"measurement": "Population Pyknosed Nuclei (%)", "setting": "[2]; [4]", "value": "15% and 13%"}, {"measurement": "Population Tubulin-Different-Phenotype (%)", "setting": "[2]; [4]", "value": "29% and 23%"}, {"measurement": "Total Cell Count", "setting": "[2]; [4]", "value": "403 and 435"}, {"measurement": "Population Apoptotic (%)", "setting": "[2]; [5]", "value": "28% and 51%"}, {"measurement": "Population Fragmented Nuclei (%)", "setting": "[2]; [5]", "value": "9% and 7%"}, {"measurement": "Population Healthy Nuclei (%)", "setting": "[2]; [5]", "value": "80% and 84%"}, {"measurement": "Population Hoechst High Intensity Objects (%)", "setting": "[2]; [5]", "value": "4% and 3%"}, {"measurement": "Population Membrane Permeable-Phenotype (%)", "setting": "[2]; [5]", "value": 0, "unit": "%"}, {"measurement": "Population Mitochondria Different-Phenotype (%)", "setting": "[2]; [5]", "value": "28% and 41%"}, {"measurement": "Population Mitotic Cells (%)", "setting": "[2]; [5]", "value": "71% and 48%"}, {"measurement": "Population Normal (%)", "setting": "[2]; [5]", "value": "95% and 96%"}, {"measurement": "Population Pyknosed Nuclei (%)", "setting": "[2]; [5]", "value": "9% and 8%"}, {"measurement": "Population Tubulin-Different-Phenotype (%)", "setting": "[2]; [5]", "value": "20% and 12%"}]}
